In ChEMBL document CHEMBL1148251, “Syntheses of sphingosine-1-phosphate analogues and their interaction with EDG/S1P receptors” (Bioorg Med Chem Lett, 2004):

What was measured:
Format in all cases: cell-based
[1] = target: Sphingosine 1-phosphate receptor 1 (Homo sapiens) (UniProt P21453); test: Percent binding affinity to displace radioligand [3H]SIP from Sphingosine 1-phosphate receptor Edg-1 expressed in CHO cells
Method in brief: (§1)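 Whole transfected CHO cells (Edg-1, Edg-3 or Edg-5; mock-transfected control), confluent, rinsed twice in ice-cold buffer (20 mM Tris–HCl pH 7.5, 100 mM NaCl, 15 mM NaF, 0.4% BSA), then held on ice 90 min with 2 nM [3H]-S1P ± 1 µM test ligand. Unbound label washed off, cells solubilized in SDS/NaOH/Na2CO3, bound radioactivity counted by liquid scintillation; duplicate determinations, mean ± SD.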

[2] = target: Sphingosine 1-phosphate receptor 2 (Homo sapiens) (UniProt O95136); test: Percent binding affinity to displace radioligand [3H]-SIP from EDG-5/S1P2 receptors expressed in CHO cells; method in brief: as §1
Sphingosine 1-phosphate receptor 2 (Homo sapiens), sequence (O95136 whole entry): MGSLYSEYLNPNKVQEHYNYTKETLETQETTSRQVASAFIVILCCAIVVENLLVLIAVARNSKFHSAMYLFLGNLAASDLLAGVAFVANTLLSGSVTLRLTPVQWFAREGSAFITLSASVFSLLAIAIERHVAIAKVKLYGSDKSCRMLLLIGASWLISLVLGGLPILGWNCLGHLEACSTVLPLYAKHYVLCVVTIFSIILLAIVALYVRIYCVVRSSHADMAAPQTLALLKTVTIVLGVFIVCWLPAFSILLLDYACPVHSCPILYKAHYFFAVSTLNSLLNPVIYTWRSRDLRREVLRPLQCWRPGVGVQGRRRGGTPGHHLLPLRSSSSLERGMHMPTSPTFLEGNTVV

[3] = target: Sphingosine 1-phosphate receptor 3 (Homo sapiens) (UniProt Q99500); test: Percent binding affinity to displace radioligand [3H]SIP from EDG-3/S1P3 receptors expressed in CHO cells; method in brief: as §1
Sphingosine 1-phosphate receptor 3 (Homo sapiens), sequence (Q99500 whole entry): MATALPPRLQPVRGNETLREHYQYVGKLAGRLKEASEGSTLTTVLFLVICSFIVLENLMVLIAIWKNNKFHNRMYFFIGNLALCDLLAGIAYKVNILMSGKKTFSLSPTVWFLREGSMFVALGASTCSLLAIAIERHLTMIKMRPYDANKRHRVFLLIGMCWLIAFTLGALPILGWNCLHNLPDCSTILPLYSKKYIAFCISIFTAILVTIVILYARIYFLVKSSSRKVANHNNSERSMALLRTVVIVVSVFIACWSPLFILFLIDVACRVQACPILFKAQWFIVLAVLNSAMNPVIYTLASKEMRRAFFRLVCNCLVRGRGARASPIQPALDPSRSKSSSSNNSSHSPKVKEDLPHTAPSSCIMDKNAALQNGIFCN

Sphingosine 1-phosphate receptor 1 (Homo sapiens), sequence (P21453 whole entry): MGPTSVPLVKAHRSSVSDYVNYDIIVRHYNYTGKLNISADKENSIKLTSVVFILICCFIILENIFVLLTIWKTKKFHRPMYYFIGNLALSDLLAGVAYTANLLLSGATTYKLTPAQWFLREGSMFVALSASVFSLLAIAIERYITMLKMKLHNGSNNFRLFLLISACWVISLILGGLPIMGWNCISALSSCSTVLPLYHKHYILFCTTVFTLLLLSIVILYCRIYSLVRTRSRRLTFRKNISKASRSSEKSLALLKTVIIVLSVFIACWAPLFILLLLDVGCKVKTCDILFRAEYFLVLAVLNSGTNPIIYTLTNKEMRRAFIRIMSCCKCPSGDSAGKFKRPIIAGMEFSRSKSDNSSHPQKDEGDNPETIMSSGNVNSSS

`CCCCCCCCCCCCC/C=C/[C@@H](O)[C@H](COP(=O)(O)O)NC` gave a % binding [1] of 55.1%.
In the case of `CCCCCCCCCCCCC/C=C/[C@@H](O)[C@H](COP(=O)(O)O)NCC`, the % binding [1] is reported as 51.4%.
Work on `CCCCCCCCCCCCCC[C@@H](N)COP(=O)(O)O` yielded a % binding [2] of 84% and a % binding [3] of 82%.
